Data from ChEMBL document CHEMBL4011584, “Overcoming drug resistance by cell-penetrating peptide-mediated delivery of a doxorubicin dimer with high DNA-binding affinity” (Eur J Med Chem, 2017).
Blank lines part the entries; values can stand above or below the compound they belong to. The source made the active and inactive calls. The rule behind the calls is not given here.

Assays:
[1] = (§1) Drug level treated with (S,S,R,S,S,S,E)-N,N'-((6S,9S,12S,15S,18S,21S,24S,27S)-30-acetamido-1-amino-6-carbamoyl-9,12,15,18,21,24,27-heptakis(3-guanidinopropyl)-1-imino-8,11,14,17,20,23,26,29,37-nonaoxo-32,33-dithia-2,7,10,13,16,19,22,25,28,36-decaazadotetracontane-38,42-diyl)bis(2-((E)-1-((2S,4S)-4-((2R,4S,5S,6S)-4-amino-5-hydroxy-6-methyltetrahydro-2H-pyran-2-yloxy)-2,5,12-trihydroxy-7-methoxy-6,11-dioxo-1,2,3,4,6,11-hexahydrotetracen-2-yl)-2-hydroxyethylideneaminooxy)acetamide)decaacetate at 1 mM in presence of glutathione at 1 min post dose by MALDI-TOF-mass spectroscopic analysis
Summary of the method: (§2)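 Conjugate at 1 mM in DPBS pH 7.4 with 10 mM glutathione (tenfold excess), 37°C, shaking at 300 rpm. Disulfide reduction followed by HPLC at 480 nm over 24 h. Cleavage products identified by MALDI-TOF MS.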

[2] = Antiproliferative activity against human Kelly cells after 72 hrs by CellTiter-Glo luminescent cell viability assay; format: functional, cell-based
Summary of the method: (§3)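 1×10^3 cells/well, allowed to attach 24 h, then exposed 72 h to 0.05-20 µM drug. Viability by ATP luminescence (CellTiter-Glo) relative to untreated controls with medium correction. IC50 read from log-concentration survival curves, independent triplicates. Kelly-WT and doxorubicin-selected Kelly-ADR (tenfold resistant) cultured in RPMI1640 with 10 % FCS, 2 mM glutamine and pen/strep at 37°C, 5 % CO2.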

[3] = Antiproliferative activity against human adriamycin-resistant Kelly cells after 72 hrs by CellTiter-Glo luminescent cell viability assay; format: functional, cell-based; summary of the method: as §3
MCF7 = test: Antiproliferative activity against human MCF7 cells after 72 hrs by CellTiter-Glo luminescent cell viability assay; format: functional, cell-based; settings: MCF7, 72 h
[4] = as §1, with “after 24 hrs” for “at 1 min post dose”; summary of the method: as §2
[5] = Drug uptake in nucleus of human adriamycin-resistant Kelly cells at 10 uM after 72 hrs by DRAQ5-staining based fluorescence confocal microscopic method; format: ADME
Summary of the method: (§4)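 Kelly-WT or Kelly-ADR cells exposed 72 h to 10 µM drug. Nuclei counterstained with 5 µM DRAQ5 for 5 min before live confocal imaging at 37°C, 5 % CO2. Nuclear localization scored by overlay (colocalization) with the DRAQ5 signal.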

[6] = Drug uptake in human Kelly cell membrane at 10 uM after 24 hrs by fluorescence confocal microscopic method; format: ADME, cell-based
Summary of the method: (§5)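 Live Kelly-WT or Kelly-ADR cells (1×10^4/well) exposed to 10 µM drug for 24 or 72 h at 37°C, 5 % CO2. Imaged by confocal laser scanning microscopy with a 63× water objective. Red signal is anthracycline-associated fluorescence.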

[7] = Drug uptake in cytosol of human Kelly cells at 10 uM after 72 hrs by fluorescence confocal microscopic method; format: ADME; summary of the method: as §5
[8] = Potency index, ratio of doxorubicin IC50 to compound IC50 for human adriamycin-resistant Kelly cells; format: functional
[9] = Drug uptake in human Kelly cells at 10 uM after 72 hrs by fluorescence confocal microscopic method; format: ADME, cell-based; summary of the method: as §5
[10] = Drug uptake in nucleus of human Kelly cells at 10 uM after 72 hrs by DRAQ5-staining based fluorescence confocal microscopic method; format: ADME; summary of the method: as §4
[11] = Drug uptake in human Kelly cells at 10 uM after 24 hrs by fluorescence confocal microscopic method; format: ADME, cell-based; summary of the method: as §5
[12] = Drug uptake in nucleus of adriamycin-resistant human Kelly cells at 10 uM after 72 hrs by fluorescence confocal microscopic method; format: ADME; summary of the method: as §5
[13] = Drug uptake in human adriamycin-resistant Kelly cells at 10 uM after 24 hrs by fluorescence confocal microscopic method; format: ADME, cell-based; summary of the method: as §5
[14] = Drug uptake in adriamycin-resistant human Kelly cell membranes at 10 uM after 72 hrs by fluorescence confocal microscopic method; format: ADME; summary of the method: as §5
[15] = Stability of the compound at pH 5 assessed as doxorubicin formation; format: physicochemical; settings: buffer
[16] = Drug uptake in nucleus of human Kelly cells at 10 uM after 72 hrs by fluorescence confocal microscopic method; format: ADME; summary of the method: as §5
[17] = Binding affinity to Cy5-labelled-36 base pair double stranded DNA (unknown origin) measured under infrared laser light by microscale thermophoresis
Summary of the method: (§6)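 Microscale thermophoresis: 50 nM Cy5-labeled DNA titrated with ligand in 50 mM Tris pH 6.5, 15 mM NaCl, 10 mM MgCl2, 0.05 % Tween 20. IR laser at 10 % intensity, starting from room temperature. Fluorescence signals fitted assuming 1:1 binding to give Ka/EC50.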

[18] = Binding affinity to Cy5-labelled-12 base pair double stranded DNA (unknown origin) measured under infrared laser light by microscale thermophoresis; summary of the method: as §6
[19] = Drug uptake in nucleus of human adriamycin-resistant Kelly cells at 10 uM after 24 hrs by fluorescence confocal microscopic method; format: ADME; summary of the method: as §5
[20] = Drug uptake in cytosol of adriamycin-resistant human Kelly cells at 10 uM after 72 hrs by fluorescence confocal microscopic method; format: ADME; summary of the method: as §5
[21] = as §1, with “3 hrs” for “1 min”; summary of the method: as §2
[22] = Potency index, ratio of doxorubicin Ka to compound Ka for binding affinity to Cy5-labelled-36 base pair double stranded DNA (unknown origin)
[23] = Potency index, ratio of doxorubicin EC50 to compound EC50 for binding affinity to Cy5-labelled-36 base pair double stranded DNA (unknown origin)

Compound: COc1cccc2c1C(=O)c1c(O)c3c(c(O)c1C2=O)C[C@@](O)(/C(CO)=N/OCC(=O)NCCCC[C@H](NC(=O)CO/N=C(\CO)[C@]1(O)Cc2c(O)c4c(c(O)c2[C@@H](O[C@H]2C[C@H](N)[C@H](O)[C@H](C)O2)C1)C(=O)c1c(OC)cccc1C4=O)C(=O)NCCS)C[C@@H]3O[C@H]1C[C@H](N)[C@H](O)[C@H](C)O1
Drug metabolism [1]: Metabolite detected

Compound: CC(=O)N[C@@H](CS)C(=O)N[C@@H](CCCNC(=N)N)C(=O)N[C@@H](CCCNC(=N)N)C(=O)N[C@@H](CCCNC(=N)N)C(=O)N[C@@H](CCCNC(=N)N)C(=O)N[C@@H](CCCNC(=N)N)C(=O)N[C@@H](CCCNC(=N)N)C(=O)N[C@@H](CCCNC(=N)N)C(=O)N[C@@H](CCCNC(=N)N)C(N)=O
IC50 [2]: ≥ 100000 nM
IC50 [3]: ≥ 100000 nM
IC50 (MCF7): ≥ 100000 nM

Compound: COc1cccc2c1C(=O)c1c(O)c3c(c(O)c1C2=O)C[C@@](O)(/C(CO)=N/OCC(=O)NCCCC[C@H](NC(=O)CO/N=C(\CO)[C@]1(O)Cc2c(O)c4c(c(O)c2[C@@H](O[C@H]2C[C@H](N)[C@H](O)[C@H](C)O2)C1)C(=O)c1c(OC)cccc1C4=O)C(=O)NCCSSCCNC(=O)[C@H](CCCCNC(=O)CO/N=C(\CO)[C@]1(O)Cc2c(O)c4c(c(O)c2[C@@H](O[C@H]2C[C@H](N)[C@H](O)[C@H](C)O2)C1)C(=O)c1c(OC)cccc1C4=O)NC(=O)CO/N=C(\CO)[C@]1(O)Cc2c(O)c4c(c(O)c2[C@@H](O[C@H]2C[C@H](N)[C@H](O)[C@H](C)O2)C1)C(=O)c1c(OC)cccc1C4=O)C[C@@H]3O[C@H]1C[C@H](N)[C@H](O)[C@H](C)O1
Drug metabolism [4]: Metabolite detected

Drug uptake [5]: Active
Drug uptake [6]: Active
Drug uptake [7]: Active
Drug uptake [9]: Active
Drug uptake [10]: Active
Drug uptake [11]: Active
Drug uptake [12]: Active
Drug uptake [13]: Active
Drug uptake [14]: Active
Stability [15]: Stable
IC50 (MCF7): 3660 nM
Compound: CC(=O)O.CC(=O)O.CC(=O)O.CC(=O)O.CC(=O)O.CC(=O)O.CC(=O)O.CC(=O)O.CC(=O)O.CC(=O)O.COc1cccc2c1C(=O)c1c(O)c3c(c(O)c1C2=O)C[C@@](O)(/C(CO)=N/OCC(=O)NCCCC[C@H](NC(=O)CO/N=C(\CO)[C@]1(O)Cc2c(O)c4c(c(O)c2[C@@H](O[C@H]2C[C@H](N)[C@H](O)[C@H](C)O2)C1)C(=O)c1c(OC)cccc1C4=O)C(=O)NCCSSC[C@H](NC(C)=O)C(=O)N[C@@H](CCCNC(=N)N)C(=O)N[C@@H](CCCNC(=N)N)C(=O)N[C@@H](CCCNC(=N)N)C(=O)N[C@@H](CCCNC(=N)N)C(=O)N[C@@H](CCCNC(=N)N)C(=O)N[C@@H](CCCNC(=N)N)C(=O)N[C@@H](CCCNC(=N)N)C(=O)N[C@@H](CCCNC(=N)N)C(N)=O)C[C@@H]3O[C@H]1C[C@H](N)[C@H](O)[C@H](C)O1
IC50 [2]: 2470 nM
Ratio IC50 [8]: 3
IC50 [3]: 2760 nM

Drug uptake [16]: Active
EC50 [17]: 1160 nM
Kd [17]: 1130 nM
Activity [18]: inactive
Drug uptake [9]: Active
Drug uptake [11]: Active
Drug uptake [12]: Not Active
Drug uptake [13]: Active
Drug uptake [19]: Active
Drug uptake [20]: Not Active
Compound: COc1cccc2c1C(=O)c1c(O)c3c(c(O)c1C2=O)C[C@@](O)(C(=O)CO)C[C@@H]3O[C@H]1C[C@H](N)[C@H](O)[C@H](C)O1 [DOXORUBICIN]
IC50 [2]: 180 nM
IC50 [3]: 6570 nM

Compound: COc1cccc2c1C(=O)c1c(O)c3c(c(O)c1C2=O)C[C@@](O)(/C(CO)=N/OCC(=O)NCCCC[C@H](NC(=O)CO/N=C(\CO)[C@]1(O)Cc2c(O)c4c(c(O)c2[C@@H](O[C@H]2C[C@H](N)[C@H](O)[C@H](C)O2)C1)C(=O)c1c(OC)cccc1C4=O)C(=O)NCCSSC[C@H](NC(=O)CC[C@@H](N)C(=O)O)C(=O)NCC(=O)O)C[C@@H]3O[C@H]1C[C@H](N)[C@H](O)[C@H](C)O1
Drug metabolism [21]: Metabolite detected

EC50 [17]: 150 nM
Ka [17]: 7.9 ×10⁶ /M
Kd [17]: 126 nM
Activity [18]: inactive
Ratio [22]: 10
IC50 (MCF7): 6730 nM
Ratio EC50 [23]: 10
Compound: COc1cccc2c1C(=O)c1c(O)c3c(c(O)c1C2=O)C[C@@](O)(/C(CO)=N/OCC(=O)NCCCC[C@H](NC(=O)CO/N=C(\CO)[C@]1(O)Cc2c(O)c4c(c(O)c2[C@@H](O[C@H]2C[C@H](N)[C@H](O)[C@H](C)O2)C1)C(=O)c1c(OC)cccc1C4=O)C(=O)NCCSSc1ccccn1)C[C@@H]3O[C@H]1C[C@H](N)[C@H](O)[C@H](C)O1
IC50 [2]: 1790 nM
IC50 [3]: 7330 nM
